The text below walks through data of PMC5966832 (Environmental science & technology, 2018).

One data set deals with recombinant rat CYP2B1. The note with it: E2-PCB 91 enriched; cited from earlier work.
The subject of data set [1] is human liver microsomes. In kind it is in vitro ADME. The following applies: for Difference in rate of metabolite formation, donor H1 vs. donor H5: individual donor HLM preparations. The method, boiled down:
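Pooled HLMs (50 donors, mixed gender) or female single-donor HLMs (H1–H5, age 20–58) were used. Buffer was 0.1 M phosphate pH 7.4 with 3 mM MgCl2. Pre-incubated 5 min at 37 °C, then started with substrate in DMSO (≤0.5% of volume), in triplicate. Stopped with ice-cold 0.5 M NaOH and heated 110 °C for 10 min. Extracts were methylated and run on GC-μECD against PCB 204 using relative response factors. Rates adjusted per nmol P450 or per mg protein.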

Data set [2] is classed as physicochemical. The note with it: extract heated at 300 °C for 2 h; for EF of the OH-PCB metabolite after racemization: 15 min incubation, donor H5. A digest of the protocol: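 Representative hexane extracts were placed in amber ampules and heated at 300 °C. One came from a pooled-HLM incubation; the other from a 50 μM PCB 91 incubation with donor H5 microsomes. Both were re-run by enantioselective GC-μECD, ChiralDex B-DM or G-TA column according to analyte. EF = E1/(E1+E2), drop valley method.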

Another data set has as its system rat liver microsomes. The note with it: E2-PCB 91 enriched; cited from earlier work.
Data set [3] concerns human liver microsomes. The experiment in a line: Atropselective. In kind it is in vitro ADME. The following applies: for EF of the OH-PCB metabolite before racemization: representative extract, 15 min incubation, 50 μM PCB 91, HLMs from donor H5. A digest of the protocol: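 Racemic PCB 91 at 50 μM was incubated 15 min at 37 °C with 0.1 mg/mL microsomes and 1 mM NADPH, in triplicate. Depletion runs used 5 or 50 μM, 120 min, 0.5 mg/mL protein and 0.5 mM NADPH. Metabolites were methylated with diazomethane. GC-μECD used a ChiralDex B-DM column (135 °C) for PCB 91, 5-91 and 4-91, and a G-TA column (140 °C) for 3-100. EF = E1/(E1+E2) by drop valley; mean ± SD.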

Regarding `Clc1ccc(-c2c(Cl)ccc(Cl)c2Cl)c(Cl)c1` [PCB 91, 2,2′,3,4′,6-pentachlorobiphenyl], the “EF of PCB 91 in incubations with recombinant rat CYP2B1” value in the data set on recombinant rat CYP2B1 is given as 0.45. The “PCB 91 added to the incubation converted to OH-PCB metabolites” value in the data set with human liver microsomes [1] (50 μM PCB 91, 0.1 mg/mL HLMs, 1 mM NADPH, 5 or 15 min, 37 °C) was at most 2%. The “EF of PCB 91 after racemization” value in data set [2] (2 h incubation, 5 μM PCB 91, pHLMs) was 0.50. Besides, the “EF of PCB 91 in incubations with rat liver microsomes” value with rat liver microsomes is on record as 0.43. Moreover, the “EF of PCB 91, all other incubations” value in the data set with human liver microsomes [3] (high concentrations of racemic PCB 91) is recorded as “near racemic”.

As for `Oc1cc(Cl)c(Cl)c(-c2ccc(Cl)cc2Cl)c1Cl` [5-91, 2,2′,3,4′,6-pentachlorobiphenyl-5-ol], in the data set on human liver microsomes [1], the “Difference in rate of metabolite formation, donor H1 vs. donor H5” value (shortened to “Difference in rate”) is reported as 19 fold. In addition, the “EF of the OH-PCB metabolite after racemization” value in data set [2] was found to be 0.49. Moreover, the “EF of the OH-PCB metabolite before racemization” value in the data set with human liver microsomes [3] was 0.43.

As to `Oc1cc(Cl)c(-c2ccc(Cl)cc2Cl)c(Cl)c1Cl` [4-91, 2,2′,3,4′,6-pentachlorobiphenyl-4-ol], in the data set with human liver microsomes [1], the “Difference in rate” value came out at 5.4 fold. Moreover, the “EF of the OH-PCB metabolite after racemization” value in data set [2] is recorded as 0.51. The “EF of the OH-PCB metabolite before racemization” value in the data set on human liver microsomes [3] is reported as 0.85.

On to `Oc1c(Cl)cc(Cl)c(-c2ccc(Cl)cc2Cl)c1Cl` [3-100, 2,2′,4,4′,6-pentachlorobiphenyl-3-ol], for which the “Difference in rate” value with human liver microsomes [1] came out at 2.6 fold. Further, the “EF of the OH-PCB metabolite after racemization” value in data set [2] is listed as 0.46. Besides, in the data set on human liver microsomes [3], the “EF of the OH-PCB metabolite before racemization” value stood at 0.87.
